Assay results published in ChEMBL document CHEMBL2417515, “Microwave assisted synthesis of some hybrid molecules derived from norfloxacin and investigation of their biological activities” (Eur J Med Chem, 2013).
≈ marks a conversion by molar mass, not a printed value. Calls of active or inactive are those of the source. The rule behind the calls is not given here.

Experiments:
[1] = test system: Yersinia pseudotuberculosis; experiment: Antimicrobial activity against Yersinia pseudotuberculosis ATCC 911 after 18 to 24 hrs by double microdilution method; type: functional
Method in brief: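 Double broth microdilution MIC (µg/mL). Mueller-Hinton broth pH 7.3; plates incubated 18–24 h at 35 °C. Compounds dissolved in […] as 20.000 µg/mL stock. Ampicillin as reference antibacterial; DMSO diluted 1:10 as solvent control.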

Pseudomonas aeruginosa = experiment: Antimicrobial activity against Pseudomonas aeruginosa ATCC 43288 after 18 to 24 hrs by double microdilution method; type: functional
Method in brief: (§1)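 Twofold broth microdilution in Mueller-Hinton broth, pH 7.3. Compounds come from 20.000 µg/mL stocks in hexane. […] Ampicillin serves as reference drug and DMSO diluted 1:10 as solvent control.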

[2] = test system: Mycolicibacterium smegmatis; experiment: Antimicrobial activity against Mycobacterium smegmatis ATCC 607 after 48 to 72 hrs by double microdilution method; type: functional
Saccharomyces cerevisiae = experiment: Antimicrobial activity against Saccharomyces cerevisiae RSKK 251 after 18 to 24 hrs by double microdilution method; type: functional
Bacillus cereus = experiment: Antimicrobial activity against Bacillus cereus 702 Roma after 18 to 24 hrs by double microdilution method; type: functional; method in brief: as §1
Candida albicans = experiment: Antimicrobial activity against Candida albicans ATCC 60193 after 18 to 24 hrs by double microdilution method; type: functional
Enterococcus faecalis = experiment: Antimicrobial activity against Enterococcus faecalis ATCC 29212 after 18 to 24 hrs by double microdilution method; type: functional; method in brief: as §1
Staphylococcus aureus = experiment: Antimicrobial activity against Staphylococcus aureus ATCC 25923 after 18 to 24 hrs by double microdilution method; type: functional; method in brief: as §1
Urease = Urease (Canavalia ensiformis, UniProt P07374); experiment: Inhibition of Jack bean urease using urea as substrate assessed as production of ammonia after 15 mins
Chain of Urease (P07374 whole entry): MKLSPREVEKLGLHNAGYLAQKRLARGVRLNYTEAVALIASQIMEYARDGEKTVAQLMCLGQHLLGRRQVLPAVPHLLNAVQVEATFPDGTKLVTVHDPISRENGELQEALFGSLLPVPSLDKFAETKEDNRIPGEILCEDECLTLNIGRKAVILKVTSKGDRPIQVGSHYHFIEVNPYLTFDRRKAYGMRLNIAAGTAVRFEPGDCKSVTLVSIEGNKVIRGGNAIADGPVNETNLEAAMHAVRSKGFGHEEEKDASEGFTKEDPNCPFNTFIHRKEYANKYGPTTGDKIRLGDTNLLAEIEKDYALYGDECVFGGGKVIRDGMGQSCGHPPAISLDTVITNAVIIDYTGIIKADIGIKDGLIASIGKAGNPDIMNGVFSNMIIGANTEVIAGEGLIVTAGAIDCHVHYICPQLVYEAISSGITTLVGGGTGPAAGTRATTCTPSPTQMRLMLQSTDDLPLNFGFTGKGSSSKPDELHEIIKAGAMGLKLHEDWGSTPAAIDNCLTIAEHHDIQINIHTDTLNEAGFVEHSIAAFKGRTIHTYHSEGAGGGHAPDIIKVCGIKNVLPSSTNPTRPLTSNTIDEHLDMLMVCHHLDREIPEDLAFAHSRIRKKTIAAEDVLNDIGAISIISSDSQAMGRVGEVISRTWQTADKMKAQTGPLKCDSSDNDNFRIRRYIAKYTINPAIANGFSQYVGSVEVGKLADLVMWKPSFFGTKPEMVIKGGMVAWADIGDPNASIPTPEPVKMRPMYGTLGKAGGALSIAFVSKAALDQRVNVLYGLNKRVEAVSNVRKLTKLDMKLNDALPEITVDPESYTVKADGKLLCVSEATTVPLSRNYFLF
Method in brief: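 Jack bean urease in buffer (100 mM urea, 0.01 M K2HPO4, 1 mM EDTA, 0.01 M LiCl, pH 8.2) incubated with compound 15 min at room temperature. Ammonia read by indophenol method (phenol/nitroprusside plus NaOH/NaOCl), absorbance 625 nm after 20 min. % inhibition = 100 − (OD test/OD control)×100. IC50 from serial concentrations (250 to 0.114 µg/mL), triplicate; thiourea standard.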

[3] = target: Urease (Canavalia ensiformis) (UniProt P07374); experiment: Inhibition of Jack bean urease using urea as substrate assessed as production of ammonia at 100 ug/ml after 15 mins
Chain of Urease (Canavalia ensiformis) (P07374 whole entry, looked up): as the sequence (P07374 whole entry) above
Method in brief: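 Jack bean urease with buffer (100 mM urea, 0.01 M K2HPO4, 1 mM EDTA, 0.01 M LiCl, pH 8.2) and compound, 15 min at room temperature. Ammonia read by indophenol method (phenol/nitroprusside plus NaOH/NaOCl), A625 after 20 min. % inhibition = 100 − (OD test/OD control)×100. Thiourea as standard; triplicates.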

SMILES	MIC [1]	MIC (Pseudomonas aeruginosa)	MIC [2]	MIC (Saccharomyces cerevisiae)	MIC (Bacillus cereus)	MIC (Candida albicans)	MIC (Enterococcus faecalis)	MIC (Staphylococcus aureus)	IC50 (Urease)	inhibition [3]
CCn1cc(C(=O)O)c(=O)c2cc(F)c(N3CCN(c4ccc(NC(=O)NCc5ccccc5)cc4F)CC3)cc21	inactive	inactive	inactive	250 µg/mL (≈ 445 µM)	500 µg/mL (≈ 890 µM)	500 µg/mL (≈ 890 µM)	500 µg/mL (≈ 890 µM)	500 µg/mL (≈ 890 µM)		
CCn1cc(C(=O)O)c(=O)c2cc(F)c(N3CCN(c4ccc(/N=c5\sc(-c6ccc(Cl)cc6)cn5Cc5ccccc5)cc4F)CC3)cc21	inactive	inactive	inactive	250 µg/mL (≈ 351 µM)	inactive	250 µg/mL (≈ 351 µM)	250 µg/mL (≈ 351 µM)	inactive		
CCn1cc(C(=O)O)c(=O)c2cc(F)c(N3CCN(C(=O)CCl)CC3)cc21	1.7 µg/mL (≈ 4.29 µM)	15.6 µg/mL (≈ 39.4 µM)	0.42 µg/mL (≈ 1.06 µM)	inactive	0.21 µg/mL (≈ 0.531 µM)	inactive	0.21 µg/mL (≈ 0.531 µM)	0.21 µg/mL (≈ 0.531 µM)		
CCn1cc(C(=O)O)c(=O)c2cc(F)c(N3CCN(c4ccc(NC(=S)NCCCN5CCOCC5)cc4F)CC3)cc21	62.5 µg/mL (≈ 102 µM)	500 µg/mL (≈ 813 µM)	inactive	inactive	125 µg/mL (≈ 203 µM)	inactive	31.2 µg/mL (≈ 50.8 µM)	15.6 µg/mL (≈ 25.4 µM)		
CCn1cc(C(=O)O)c(=O)c2cc(F)c(N3CCN(c4ccc(N)cc4F)CC3)cc21	< 1.9 µg/mL	7.81 µg/mL (≈ 18.2 µM)	1.95 µg/mL (≈ 4.55 µM)	inactive	< 1.9 µg/mL	inactive	< 1.9 µg/mL	< 1.9 µg/mL		
OC(Cn1cncn1)(Cn1cncn1)c1ccc(F)cc1F [FLUCONAZOLE]				< 8 µg/mL		< 8 µg/mL				
CCNC(=S)Nc1ccc(N2CCN(c3cc4c(cc3F)c(=O)c(C(=O)O)cn4CC)CC2)c(F)c1	inactive	inactive	inactive	250 µg/mL (≈ 485 µM)	inactive	250 µg/mL (≈ 485 µM)	inactive	inactive		
CCn1cc(C(=O)O)c(=O)c2cc(F)c(N3CCN(c4ccc(/N=C5\SC(=O)CN5Cc5ccccc5)cc4F)CC3)cc21	62.5 µg/mL (≈ 101 µM)	inactive	62.5 µg/mL (≈ 101 µM)	250 µg/mL (≈ 405 µM)	125 µg/mL (≈ 202 µM)	250 µg/mL (≈ 405 µM)	125 µg/mL (≈ 202 µM)	125 µg/mL (≈ 202 µM)		
CC1(C)S[C@@H]2[C@H](NC(=O)[C@H](N)c3ccccc3)C(=O)N2[C@H]1C(=O)O [AMPICILLIN]	18 µg/mL (≈ 51.5 µM)	> 128 µg/mL			15 µg/mL (≈ 42.9 µM)		10 µg/mL (≈ 28.6 µM)	35 µg/mL (≈ 100 µM)		
COc1ccccc1N1CCN(CC(=O)N/N=C\c2ccccc2O)CC1	31.3 µg/mL (≈ 85 µM)	62.5 µg/mL (≈ 170 µM)	31.3 µg/mL (≈ 85 µM)	62.5 µg/mL (≈ 170 µM)	31.3 µg/mL (≈ 85 µM)	250 µg/mL (≈ 679 µM)	15.6 µg/mL (≈ 42.3 µM)	31.3 µg/mL (≈ 85 µM)		
CCN1CC(=O)S/C1=N\c1ccc(N2CCN(c3cc4c(cc3F)c(=O)c(C(=O)O)cn4CC)CC2)c(F)c1	inactive	inactive	inactive	250 µg/mL (≈ 450 µM)	250 µg/mL (≈ 450 µM)	250 µg/mL (≈ 450 µM)	250 µg/mL (≈ 450 µM)	250 µg/mL (≈ 450 µM)		
NC(N)=S [THIOUREA]									678 µM	
CN[C@@H]1[C@H](O[C@H]2[C@H](O[C@H]3[C@H](O)[C@@H](O)[C@H](N=C(N)N)[C@@H](O)[C@@H]3N=C(N)N)O[C@@H](C)[C@]2(O)C=O)O[C@@H](CO)[C@H](O)[C@H]1O [STREPTOMYCIN]			4 µg/mL (≈ 6.88 µM)							
CCn1cc(C(=O)O)c(=O)c2cc(F)c(N3CCN(C(=O)CSc4nnc(CN5CCN(c6ccccc6OC)CC5)n4-c4ccccc4)CC3)cc21									27.7 µM	86.2%
CCn1cc(-c2ccc(Cl)cc2)s/c1=N\c1ccc(N2CCN(c3cc4c(cc3F)c(=O)c(C(=O)O)cn4CC)CC2)c(F)c1	inactive	inactive	inactive	inactive	1000 µg/mL (≈ 1540 µM)	inactive	inactive	inactive		
CCn1cc(C(=O)O)c(=O)c2cc(F)c(N3CCN(c4ccc([N+](=O)[O-])cc4F)CC3)cc21	31.5 µg/mL (≈ 68.7 µM)	inactive	inactive	inactive	inactive	inactive	inactive	inactive		
CCn1cc(C(=O)O)c(=O)c2cc(F)c(N3CCN(c4ccc(NC(=S)NCc5ccccc5)cc4F)CC3)cc21	< 1.9 µg/mL	31.5 µg/mL (≈ 54.5 µM)	0.97 µg/mL (≈ 1.68 µM)	inactive	< 1.9 µg/mL	inactive	< 1.9 µg/mL	< 1.9 µg/mL		
COc1ccc(/C=N\NC(=O)CN2CCN(c3ccccc3OC)CC2)cc1O	31.3 µg/mL (≈ 78.6 µM)	31.3 µg/mL (≈ 78.6 µM)	31.3 µg/mL (≈ 78.6 µM)	31.3 µg/mL (≈ 78.6 µM)	31.3 µg/mL (≈ 78.6 µM)	62.5 µg/mL (≈ 157 µM)	15.6 µg/mL (≈ 39.2 µM)	31.3 µg/mL (≈ 78.6 µM)		
